The source of these data is paper PMC7583637 (Bioconjugate Chemistry, 2020).

The test system of series [1] is c-FLIP mRNA. The series is described as follows: RT-qPCR of c-FLIP mRNA expression. As to conditions: 300 nM, Lipofectamine LTX, 24 h; for Reduction of c-FLIP mRNA levels: A549, relative to reference genes, ΔΔCq, n = 3; for Effect on c-FLIP mRNA levels: A549. Format: cell-based, human.
Series [2] has as its system A549 cells. Particulars: read-out: IC50, toxicity to A549 cells; cited from earlier work.
Series [3] addresses XIAP L-Bir2-Bir3 (Homo sapiens, UniProt P98170). The series is described as follows: Competitive fluorescence polarization binding assay with Smac-1F probe. In general terms: In fluorescence polarisation assays a small probe gives low polarisation when free and higher when bound to something large.
The test system of series [4] is Caspase 3 and 7 activity. The series is described as follows: Caspase 3/7 assay. Format: cell-based, human. As to conditions: 200 nM conjugate, 2 ng/mL SuperKillerTRAIL, 24 h, DEVD-AFC. The procedure, abridged:
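A549 cells were seeded in 6-well plates 24 h ahead and lipofected to a final 200 nM with 2 ng/mL SuperKillerTRAIL. After 24 h, cells were harvested and lysed (HEPES/NaCl/EDTA/1% Triton X-100, pH 7.5; 20 min on ice with sonication), and protein was measured by BCA. 35 μg protein was mixed with 2× buffer (HEPES, 20 mM DTT, 20% glycerol, pH 7.5) containing 50 μM DEVD-AFC, 2 h at 37 °C in the dark. […] versus medium-treated control; SD shown.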

Series [5] concerns A549 cells. The series is described as follows: AlamarBlue viability assay after lipofection of SMC-PSO conjugates. Format: cell-based, human. Particulars: 100 nM, Lipofectamine LTX, 48 h, no TRAIL; for Loss of viability: relative to medium control. The procedure, abridged: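 A549 cells in DMEM with 10% FCS and 4 mM glutamine (37 °C, 5% CO2) were seeded at 5 × 10³ cells/well and grown 24 h to ~70% confluency. Conjugate in OptiMEM was complexed with PLUS Reagent, then Lipofectamine LTX (20 min, RT), and added at 100 nM final in antibiotic-free medium. After 48 h, cells were PBS-washed and given alamarBlue (1:10 in PBS) for 2 h at 37 °C. Fluorescence was read at 531/590 nm relative to medium control.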
In general terms: Alamar Blue is a resazurin reagent that responds to reducing activity.

The test system of series [6] is A549 cells. The series is described as follows: AlamarBlue viability assay, PNA-CPP and SMC-PNA-CPP conjugates or chloroquine. Format: cell-based, human. Particulars: control experiments, Figure S7A.
Series [7] deals with c-FLIP. As to conditions: 2′-MOE-RNA/DNA gapmer PSOs; cited from earlier work.

Where a SMILES comes first, the peptide text is derived from it. [ ]: non-standard residue; d: D form. Dip = N[C@H](C(=O)O)C(c1ccccc1)c1ccccc1; Chg = N[C@H](C(=O)O)C1CCCCC1; NMeA = CN[C@@H](C)C(=O)O

Sequence of XIAP L-Bir2-Bir3 (P98170 120-356): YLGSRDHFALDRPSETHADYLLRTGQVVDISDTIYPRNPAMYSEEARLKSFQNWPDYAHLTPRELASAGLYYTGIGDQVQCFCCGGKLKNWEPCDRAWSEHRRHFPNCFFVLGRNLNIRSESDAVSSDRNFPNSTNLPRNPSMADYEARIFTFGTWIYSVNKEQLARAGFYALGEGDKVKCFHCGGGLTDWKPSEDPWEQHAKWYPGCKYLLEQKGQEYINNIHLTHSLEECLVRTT

“AcS-Chg-Pro-Dip-Gly-Gly-Lys(N3-DBCO-ACTTGTCCCTGCTCCTTGAA)-Dap(AcS-Chg-Pro-Dip)-NH2 [(AcSMC)2-PSO1]”: the “Reduction of c-FLIP mRNA levels” value in series [1] is recorded as “around 40%”.
In general, IC50 refers to the midpoint of a concentration-inhibition curve. For Transportan, in series [2], the IC50 is 2.5 µM.
In series [3], `CN[C@@H](C)C(=O)N[C@H](C(=O)N1CCC[C@H]1C(=O)N[C@H](C(=O)NCC(N)=O)C(c1ccccc1)c1ccccc1)C1CCCCC1` [SMC, H-MeAla-Chg-Pro-Dip-Gly-NH2] (H-[NMeA][Chg]P[Dip]G-NH2) showed an IC50 of 4.6 µM.
Consider “MeA-Chg-Pro-Dip-Gly-Gly-Lys(N3-DBCO-AGTTCTCTCTGCCCCTAGAT)-Dap(MeA-Chg-Pro-Dip)-NH2 [(SMC)2-scrPSO1]”, for which, in series [1], the “Effect on c-FLIP mRNA levels” value is “upregulation of c-FLICE did not occur”.
Regarding “MeA-Chg-Pro-Dip-Gly-Gly-Lys(N3-DBCO-ACTTGTCCCTGCTCCTTGAA)-Dap(MeA-Chg-Pro-Dip)-NH2 [(SMC)2-PSO1]”, in series [4], the “Increase of caspase 3/7 activity over background” value is roughly 40 fold. In addition, the “Reduction of c-FLIP mRNA levels” value in series [1] is listed as “around 40%”. For the same molecule, in series [5], the Loss of viability is recorded as 50–60%.
Regarding “Ac-Gly-Lys(N3-DBCO-AGTTCTCTCTGCCCCTAGAT)-Dap(AcS-Chg-Pro-Dip)-NH2 [AcSMC-scrPSO1]”, the “Effect on viability” value in series [5] is given as “some decrease in viability”.
On to `CCN(CC)CCCC(C)Nc1ccnc2cc(Cl)ccc12` (centres unmarked) [chloroquine], for which, in series [6], the “Concentration up to which viability of A549 cells is not affected” value is reported as “up to 200 μM”.
Turning to “Ac-Gly-Lys(N3-DBCO-ACTTGTCCCTGCTCCTTGAA)-Dap(MeA-Chg-Pro-Dip)-NH2 [SMC-PSO1]”, the Loss of viability in series [5] stood at 40%.
Penetratin: the IC50 in series [2] was 60.8 µM.
With octaarginine, the concentration for half-maximal inhibition (IC50) in series [2] was greater than 1000 µM.
“Ac-Gly-Lys(N3-DBCO-AGTTCTCTCTGCCCCTAGAT)-Dap(MeA-Chg-Pro-Dip)-NH2 [SMC-scrPSO1]”: the Loss of viability entry in series [5] was “ca. 30%”.
In the case of “5'-AGTTCTCTCTGCCCCTAGAT-3' (phosphorothioate, further chemistry not given here) [unconjugated, scrambled PSO, reference compound]”, the “Effect on c-FLIP mRNA levels” value in series [1] is on record as “significant upregulation of c-FLIP levels”. In addition, the “Effect on viability” value in series [5] is “some decrease in viability”.
Turning to “5'-ACTTGTCCCTGCTCCTTGAA-3' (full phosphorothioate, further chemistry not given here) [ISIS 23296, reference compound]”, in series [7], the “Knockdown reported in original publication” value is 70%. Moreover, the “Reduction of c-FLIP mRNA levels” value in series [1] was “up to 50%”. Besides, the Loss of viability entry in series [5] was “ca. 30%”.
In the case of “AcS-Chg-Pro-Dip-Gly-Gly-Lys(N3-DBCO-AGTTCTCTCTGCCCCTAGAT)-Dap(AcS-Chg-Pro-Dip)-NH2 [(AcSMC)2-scrPSO1]”, in series [1], the “Effect on c-FLIP mRNA levels” value is “upregulation of c-FLICE did not occur”.
For the molecule “Ac-Gly-Lys(N3-DBCO-ACTTGTCCCTGCTCCTTGAA)-Dap(AcS-Chg-Pro-Dip)-NH2 [AcSMC-PSO1]”, the Loss of viability entry in series [5] was “ca. 30%”.
